Assay outcomes from PubChem BioAssay.
KCNK9 inh: KCNK9 potassium channel inhibitors, primary screen, HEK293 cells, thallium flux | B-score at 10 µM | AID 488922, 2010 | 310,000 tested, 1.2% active | Potassium channel subfamily K member 9 (Homo sapiens), Q9NPC2 | FluxOR thallium flux fluorescence; active compounds read low;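 active = ratio B-score over 3 SD below the library mean, with starting fluorescence within 5 SD of its mean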;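 also: negative B-score means less thallium flux so channel inhibition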
Target sequence (Q9NPC2 whole entry, looked up): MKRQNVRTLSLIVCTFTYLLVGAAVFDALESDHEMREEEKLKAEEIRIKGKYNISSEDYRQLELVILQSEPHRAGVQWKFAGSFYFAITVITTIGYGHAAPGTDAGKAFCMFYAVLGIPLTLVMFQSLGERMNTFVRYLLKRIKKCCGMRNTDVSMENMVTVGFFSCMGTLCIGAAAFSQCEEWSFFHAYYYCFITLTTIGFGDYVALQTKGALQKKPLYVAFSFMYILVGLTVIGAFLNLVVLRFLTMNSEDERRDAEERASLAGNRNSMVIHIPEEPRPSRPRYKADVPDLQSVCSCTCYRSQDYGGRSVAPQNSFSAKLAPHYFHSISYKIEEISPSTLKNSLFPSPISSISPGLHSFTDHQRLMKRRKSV
Kir21 block: inhibitors of mouse Kir2.1 inward-rectifier potassium channel. B-score at 10 µM. HEK293-Kir2.1, FluxOR thallium flux fluorescence; active compounds read low. 310,000 tested, 0.85% active. Inward rectifier potassium channel 2 (Mus musculus), P35561;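 active = fluorescence ratio B-score at or below minus 3 SD of library scores, with starting-brightness B-score within 2 SD, cut at about -4.2 in these data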;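 also: channel flux triggered by added potassium and thallium sulfate stimulus; B-score of peak minus minimum fluorescence over baseline after thallium stimulus; more negative B-score means stronger Kir2.1 block with less thallium influx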
hERG rescue: hERG rescue from dofetilide block, primary screen, cell-based, CHO-hERG, FluxOR thallium flux, dofetilide IC70 | Voltage-gated inwardly rectifying potassium channel KCNH2 (Homo sapiens), Q12809 | dofetilide IC70 present | activation (rescue from dofetilide block), less the hit threshold, % at 10 µM | 310,000 tested, 0.51% active;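 active = activation above the mean of controls blocked by dofetilide plus 5 SD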;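 also: thallium influx through hERG after potassium depolarization seen as dye fluorescence rise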
KCNQ1 act: potentiators or activators of KCNQ1 channel, primary screen, cell-based, thallium flux, high-throughput; 310,000 tested, 0.35% active; B-score at 10 µM; CHO-K1 KCNQ1, thallium flux FluxOR fluorescence; active compounds read high;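 active = fluorescence ratio B-score, a plate-corrected score, at least three library SD, with initial intensity B-score within 5 SD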
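Schedule – 37 °C overnight plating, 90-min dark dye load, 20-min compound pretreatment · System – stable KCNQ1 CHO-K1 line · Probe or stimulus – thallium- and potassium-containing depolarizing buffer · Measured by – kinetic FluxOR fluorescence, 10 s baseline plus 110 s post-stimulus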
KCNQ1 inh: inhibitors of human KCNQ1 channel, primary screen, cell-based, thallium flux, high-throughput; 310,000 tested, 1.3% active; B-score at 10 µM; CHO-K1 KCNQ1, FluxOR thallium flux fluorescence; active compounds read high;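 active = compounds whose thallium flux B-score, printed positive for inhibition, exceeds three library SD while starting fluorescence stays within three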;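 also: channel opened by potassium depolarization with thallium stimulus after 20 min compound exposure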
KCNK3 block: human KCNK3 channel inhibitors, primary screen, CHO cells, FluxOR thallium flux, B-score. Potassium channel subfamily K member 3 (Homo sapiens), O14649. FluxOR fluorescence; active compounds read low. B-score at 10 µM. 340,000 tested, 0.84% active;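 active = B-score under library mean minus 4 SD, starting fluorescence ratio at most library mean plus 5 SD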;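 also: more negative B-score means stronger inhibition of thallium flux through KCNK3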
KCNQ1 inh valid: KCNQ1 potassium channel inhibitors, confirmation, cell-based, Tl flux, duplicate | AID 588353, 2011 | shares compounds with KCNQ1 inh | 1,600 tested, 93% active | inhibition, % at 10 µM | KCNQ1 cell line, FluxOR thallium flux fluorescence;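 active = primary screen active, with duplicate mean exceeding buffer control mean plus 3 SD of buffer wells, cut at about 28% in these data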;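 also: 0% = buffer control ratio and 100% = XE991 inhibitor control ratio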
CHO KCNQ1 ctr: thallium flux effects in parental CHO cells, counter-screen for KCNQ1 inhibitor project, cell-based, Tl flux; shares compounds with KCNQ1 inh; parental CHO-K1, FluxOR thallium flux fluorescence ratio; active compounds read low; zero means no signal rise above baseline; fluorescence ratio (Tl flux) at 10 µM; 1,600 tested, 21% active;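 active = mean of duplicate thallium-flux fluorescence ratios in parental host cells more than 5 SD below the buffer control mean, cut at about 0.38 in these data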;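 also: ratio is peak minus minimum fluorescence divided by baseline fluorescence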
KCNQ2 inh: KCNQ2 channel inhibition, selectivity assay for KCNQ1 inhibitor project, cell-based | inhibition, % at 10 µM | AID 651746, 2012 | KCNQ2 cells, FluxOR thallium flux fluorescence | 1,600 tested, 71% active | shares compounds with KCNQ1 inh;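 active = mean percent inhibition of the KCNQ2 thallium signal more than 5 SD above the buffer-only control wells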;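 also: KCNQ2 expressed in CHO cells; 0% = buffer control wells and 100% = XE-991 inhibitor control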
KCNQ1-KCNE1 inh: KCNQ1/KCNE1 channel inhibition, selectivity assay for KCNQ1 inhibitor project, CHO-K1 cells, thallium flux, FluxOR | shares compounds with KCNQ1 inh | 1,600 tested, 77% active | FluxOR thallium flux fluorescence | inhibition, % at 10 µM;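 active = mean percent inhibition of duplicate wells above the buffer-only control mean plus 3 SD of those controls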;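 also: 0% = buffer only wells and 100% = XE-991 inhibitor control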
The depositor's hits bear a star; i = inactive; x = no result shown. This is a sample that favours compounds with a hit; in the whole collection about 3.7% have one here.

SMILES	KCNK9 inh	Kir21 block	hERG rescue	KCNQ1 act	KCNQ1 inh	KCNK3 block	KCNQ1 inh valid	CHO KCNQ1 ctr	KCNQ2 inh	KCNQ1-KCNE1 inh
O=C(Nc1nc(-c2ccccc2)c(C(=O)c2ccccc2)s1)c1ccc(S(=O)(=O)N2CCCC2)cc1	i	-0.69	-9	i	8*	i	78*	0.49	63%*	96%*
Cc1cc(N2CCC(C)CC2)nc(NCc2ccccc2)n1	i	-13*	-24	i	7*	i	46*	0.49	i	i
CC(C)(C)c1ccc(S(=O)(=O)N2CCC(c3nc4ccc(Cl)cc4[nH]3)CC2)cc1	i	2.1	-4	i	10*	i	117*	0.43	101%*	108%*
Cc1cccc(N2N=C(C(=O)Nc3ccc(Cl)c(S(=O)(=O)N4CCOCC4)c3)CCC2=O)c1	x	x	x	x	x	i	x	x	x	x
Cc1ccc(S(=O)(=O)NC(CCC(N)=O)C(=O)NCc2ccc3c(c2)OCO3)c(C)c1 (stereo not given)	x	x	x	x	x	i	x	x	x	x
COCCn1nnnc1C(C(C)C)N1CCCC(C)C1 (stereo not given)	i	-0.01	-7	i	i	i	x	x	x	x
O=C(Nc1ccc(Br)cc1)Nc1ccccc1F	i	0.85	-5	i	7*	i	52*	0.53	i	i
Cc1ccc(Nc2nc(N3CCOCC3)c3ccccc3n2)cc1	i	-0.02	-13	i	i	i	x	x	x	x
Cc1ccc(NC(=O)CSCC(=O)OC(C)C(=O)Nc2ccccc2C)cc1 (stereo not given)	x	x	x	x	x	i	x	x	x	x
COc1ccccc1Oc1ccc(Oc2ccccc2OC)cc1	i	0.96	-8	i	7*	i	126*	0.36*	125%*	108%*
CC(NC(=O)Nc1ccc(Br)cc1)C(C)(C)C (stereo not given)	i	-0.55	-11	i	8*	i	60*	0.43	69%*	66%*
COCCn1c(SCC(=O)Nc2ccc(OC)c(S(N)(=O)=O)c2)nc2ccccc2c1=O	i	0.34	-12	i	i	i	x	x	x	x
CCOC(=O)c1c(-c2ccccc2)oc2ccc(OC)cc12	i	-0.55	-2	i	i	i	x	x	x	x
O/N=C(\CN1CCCCC1)c1ccccc1	i	-0.08	-5	i	i	i	x	x	x	x
CCOc1ccc(CCN2C(=O)C(=O)N([C@@H](Cc3ccc(O)cc3)CN3CCC[C@@H]3CN3C(=O)C(=O)NC[C@@H]3Cc3ccccc3)C[C@@H]2Cc2ccccc2)cc1	x	x	x	x	x	i	x	x	x	x
COc1ccc(Nc2ccccc2NC(=O)c2ccccc2Br)cc1	i	-1.3	-8	i	11*	i	89*	0.44	94%*	90%*
COc1ccc([N+](=O)[O-])cc1NC(=O)C(C)c1ccccc1 (stereo not given)	i	0.68	0	i	i	i	x	x	x	x
